Data on 39 molecules can be found in ChEMBL document CHEMBL1152589, “Identification and characterization of novel sirtuin inhibitor scaffolds” (Bioorg Med Chem, 2009).

The source made the active and inactive calls. The calls are words filed in the database; no cut-off is given here. A value given as a limit tells only on which side of the number the result lay.

The target of assay [1] is NAD-dependent protein deacetylase HST2 (Saccharomyces cerevisiae S288c) (UniProt P53686). The assay can be described thus: Inhibition of yeast Hst2 assessed as residual activity at 50 uM by fluorimetric assay relative to control.
Assay [2] shares this target. As to the kind of experiment: Inhibition of yeast Hst2 assessed as residual activity at 500 uM by fluorimetric assay relative to control.
In assay [3] the target is T1, NAD-dependent protein deacetylase HST2 (Saccharomyces cerevisiae S288c, UniProt P53686). As to the kind of experiment: Inhibition of yeast Hst2 by fluorimetric assay.
Assay [4] deals with T2, NAD-dependent protein deacetylase sirtuin-2 (Homo sapiens) (UniProt Q8IXJ6).
T2 sequence (whole entry): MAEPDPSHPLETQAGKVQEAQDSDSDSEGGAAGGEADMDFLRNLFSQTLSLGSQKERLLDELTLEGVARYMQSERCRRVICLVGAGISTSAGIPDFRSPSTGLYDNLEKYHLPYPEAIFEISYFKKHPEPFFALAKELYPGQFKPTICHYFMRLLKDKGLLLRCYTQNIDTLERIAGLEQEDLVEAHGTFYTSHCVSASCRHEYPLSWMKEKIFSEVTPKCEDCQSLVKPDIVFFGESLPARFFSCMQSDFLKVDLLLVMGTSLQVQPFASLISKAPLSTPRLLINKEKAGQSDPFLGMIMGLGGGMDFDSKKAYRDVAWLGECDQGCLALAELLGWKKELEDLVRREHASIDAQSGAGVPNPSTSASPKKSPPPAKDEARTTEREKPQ
The assay can be described thus: Inhibition of human SIRT2 by fluorogenic assay. On the set-up: concentration or dose not given beside the values. In short, it runs like this: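 Human SIRT2 isoform II construct with extra N-terminal residues, expressed in E. coli BL21-Gold (DE3) as a His6 fusion. Purified by Ni-NTA, with the tag removed by thrombin, then Q sepharose and Superdex-200 gel filtration. Assayed by fluorigenic deacetylation of Fluor de Lys-SIRT1 substrate.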

Assay [5] deals with NAD-dependent histone deacetylase SIR2 (Saccharomyces cerevisiae S288c) (UniProt P06700). As to the kind of experiment: Inhibition of Sir2 in Saccharomyces cerevisiae inserted URA3 reporter gene assessed as reduction of […] resistance at 10 uM by telomere silencing assay. On the technique in general: A reporter such as luciferase makes a cellular process visible.
For assay [6] the target is unchanged. The assay can be described thus: Inhibition of Sir2 in Saccharomyces cerevisiae inserted URA3 reporter gene assessed as reduction of […] resistance at 40 uM by telomere silencing assay.
Assay [7] addresses T3, NAD-dependent protein deacetylase sirtuin-1 (Homo sapiens, UniProt Q96EB6).
T3 sequence (Q96EB6 whole entry): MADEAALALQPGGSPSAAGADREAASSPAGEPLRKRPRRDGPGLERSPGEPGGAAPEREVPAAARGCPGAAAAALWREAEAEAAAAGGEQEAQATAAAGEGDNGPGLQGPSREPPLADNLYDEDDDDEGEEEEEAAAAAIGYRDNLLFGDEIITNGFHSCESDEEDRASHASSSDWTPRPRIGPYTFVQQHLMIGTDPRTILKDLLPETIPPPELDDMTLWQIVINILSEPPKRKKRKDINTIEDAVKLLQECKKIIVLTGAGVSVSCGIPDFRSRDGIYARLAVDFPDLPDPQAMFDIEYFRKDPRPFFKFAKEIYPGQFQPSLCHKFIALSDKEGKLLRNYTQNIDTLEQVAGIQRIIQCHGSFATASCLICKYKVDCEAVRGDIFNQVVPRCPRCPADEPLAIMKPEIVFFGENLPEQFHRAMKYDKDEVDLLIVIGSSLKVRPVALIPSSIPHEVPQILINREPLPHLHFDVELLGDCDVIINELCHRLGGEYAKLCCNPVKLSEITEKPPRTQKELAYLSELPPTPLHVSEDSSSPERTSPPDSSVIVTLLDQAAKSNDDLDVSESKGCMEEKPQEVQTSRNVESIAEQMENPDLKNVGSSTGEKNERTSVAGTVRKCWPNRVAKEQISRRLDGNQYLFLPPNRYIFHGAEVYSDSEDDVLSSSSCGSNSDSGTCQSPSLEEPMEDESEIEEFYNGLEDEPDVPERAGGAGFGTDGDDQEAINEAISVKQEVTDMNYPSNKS
As to the kind of experiment: Inhibition of human full length SIRT1 expressed in DE3 cells by fluorimetric assay. The class given is cell-based.

The target of assay [8] is T1, NAD-dependent protein deacetylase HST2. As to the kind of experiment: Mixed inhibition of yeast Hst2 using Acetyl-lysine substrate.
In assay [9] the target is NAD-dependent histone deacetylase SIR2 (Saccharomyces cerevisiae S288c) (UniProt P06700). The assay can be described thus: Inhibition of Sir2 in Saccharomyces cerevisiae inserted URA3 reporter gene assessed as reduction of […] resistance at 1 mM by telomere silencing assay.

NAD-dependent histone deacetylase SIR2 (Saccharomyces cerevisiae S288c), sequence (P06700 whole entry): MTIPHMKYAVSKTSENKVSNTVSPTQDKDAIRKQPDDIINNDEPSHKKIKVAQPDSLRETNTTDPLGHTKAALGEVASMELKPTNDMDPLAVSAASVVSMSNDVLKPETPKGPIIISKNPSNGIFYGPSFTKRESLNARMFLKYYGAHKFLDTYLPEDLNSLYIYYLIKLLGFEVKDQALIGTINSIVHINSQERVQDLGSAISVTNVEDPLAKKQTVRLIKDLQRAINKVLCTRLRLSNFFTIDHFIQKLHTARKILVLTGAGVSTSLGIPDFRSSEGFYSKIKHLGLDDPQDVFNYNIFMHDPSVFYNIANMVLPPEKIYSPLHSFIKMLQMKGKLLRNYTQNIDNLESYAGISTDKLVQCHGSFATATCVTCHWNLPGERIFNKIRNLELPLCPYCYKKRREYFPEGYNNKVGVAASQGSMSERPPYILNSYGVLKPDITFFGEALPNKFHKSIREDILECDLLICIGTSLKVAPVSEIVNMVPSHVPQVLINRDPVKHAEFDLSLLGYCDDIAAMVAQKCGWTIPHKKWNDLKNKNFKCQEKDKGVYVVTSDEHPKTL
T1 sequence (P53686 whole entry): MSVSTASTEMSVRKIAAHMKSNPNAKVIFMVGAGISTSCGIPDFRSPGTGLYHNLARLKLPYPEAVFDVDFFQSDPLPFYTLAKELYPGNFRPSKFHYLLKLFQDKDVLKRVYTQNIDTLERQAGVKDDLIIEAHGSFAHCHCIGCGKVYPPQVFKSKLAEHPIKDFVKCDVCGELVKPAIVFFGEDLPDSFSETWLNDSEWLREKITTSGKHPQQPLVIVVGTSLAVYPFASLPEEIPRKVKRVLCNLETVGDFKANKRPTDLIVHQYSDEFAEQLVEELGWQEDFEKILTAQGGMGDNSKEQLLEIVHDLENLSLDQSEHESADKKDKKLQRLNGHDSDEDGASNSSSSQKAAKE
NAD-dependent protein deacetylase HST2 (Saccharomyces cerevisiae S288c), sequence (P53686 whole entry): as above

`Cc1ccc(OCCCC(=O)Oc2ccc3c(C)cc(=O)oc3c2)cc1`: the Activity in [1] is 99%; in assay [2] it was 57%.
On to `Oc1ccc(Cc2ccccc2)cc1`, for which the Activity in assay [1] came out at 100%; in assay [2], 88%.
For the molecule `Nc1ccc2c(c1)C(=O)N(CCC(=O)O)C2`, the IC50 (usually the point on the concentration scale where inhibition reaches its midpoint) in assay [3] is listed as “Not Active”.
With `Nc1cccc(Cc2cccc(N)c2)c1`, the Activity in assay [1] and in [2] was 100% throughout.
For the molecule `COCCCC1c2cc(O)c(OC)cc2CCN1C` (centres undefined), the Activity was determined as 99% in assay [1] and 92% in assay [2].
The matching figures for `Cc1ccc(OCCCC(=O)Oc2ccc3c(C)cc(=O)oc3c2)c(C)c1`: 90% and 51%.
Regarding `Cc1c(Cl)c(=O)oc2cc(OC(=O)CCNC(=O)Oc3ccccc3)ccc12`, the Activity in [1] stood at 100%; in assay [2], 74%.
As to `Cc1cc(Cl)c(O)c(Cc2c(O)c(Cl)cc(Cl)c2Cl)c1Cl`, in assay [4], the Activity was 18.5%. Also, the result in [5] and in assay [6] was Active. Further, the figures for the IC50 in assay [7] and in assay [3] (read-out: IC50) were 34 µM and 12.5 µM, respectively. For the same molecule, the inhibitory constant (Ki) (usually a measure of affinity in units of concentration, obtained from inhibition or displacement) in assay [8] amounted to 2.5 µM.
For `CN(C)CCCCC(=O)Nc1ccc(NC(=S)NC(=O)c2ccc(C(C)(C)C)cc2)cc1`, the half-inhibitory concentration (IC50) in assay [3] (read-out: IC50) is > 100 µM.
For the molecule `COc1ccc(OCCCC(=O)Oc2ccc3c(c2)CCC3)cc1`, the Activity in assay [1] was found to be 95%; in assay [2], 58%.
Consider `Cc1cc(=O)oc2cc(OC(=O)COc3ccccc3)ccc12`, for which the Activity in [1] was 91%; in assay [2], 45%.
With `CC(C)C(=O)CCN1C(=O)c2ccccc2C1=O`, the half-inhibitory concentration (IC50) result in assay [3] is “Not Active”.
Regarding `COc1ccc(OCCCC(=O)Oc2ccc3c(C)cc(=O)oc3c2)cc1`, the Activity in [1] stood at 93%; in assay [2], 35%.
Turning to `C#C[C@@H]1c2cc(O)c(OC)cc2CCN1C`, the Activity was 97% in assay [1] and 74% in assay [2].
With `O=C(O)CCCN1C(=O)c2ccccc2C1=O`, the half-inhibitory concentration (IC50) entry in assay [3] was “Not Active”.
As to `O=C1CCc2c(ccc3ccccc23)O1` [SPLITOMICIN], in assay [3] (read-out: IC50), the IC50 is > 600 µM.
Turning to `NC(=O)c1cccnc1`, the Activity in assay [4] came out at 26%.
As to `O=C(O)CCN1C(=O)c2cc(Cl)c(Cl)cc2C1=O`, the concentration for half-maximal inhibition (IC50) result in [3] is given as “Not Active”.
With `Oc1c(Cc2ccccc2Cl)ccc2cccnc12`, the Activity in [1] and in [2] was 100% throughout.
Consider `O=C1c2ccccc2C(=O)N1CCBr`, for which, in assay [3], the 50% inhibitory concentration (IC50) entry is reported as “Not Active”.
For the molecule `Cc1c(Cl)c(=O)oc2cc(OC(=O)CCCOc3ccc(Cl)cc3Cl)ccc12`, the Activity in assay [1] amounted to 90%; in [2], 68%.
`COC/C=C/C1c2cc(O)c(OC)cc2CCN1C` (centres undefined): the Activity in assay [1] is 97%; in assay [2] it was 94%.
With `COCC#CC1c2cc(O)c(OC)cc2CCN1C` (centres undefined), the Activity in assay [4] turned out to be 92.1%.
As for `NC(=O)C1CCCCc2c1[nH]c1ccc(Cl)cc21` (centres undefined), the IC50 in [3] (read-out: IC50) turned out to be 1.3 µM.
`C[S+]([O-])CCC(C(=O)O)N1C(=O)c2ccccc2C1=O` (centres undefined): the IC50 entry in [3] was “Not Active”.
On to `Cc1cc(Cc2cc(C)c(O)c(C)c2)cc(C)c1O`, for which the Activity in [1] was 89%; in assay [2], 43%.
Consider `Cn1cc(C2=C(c3cn(CCCSC(=N)N)c4ccccc34)C(=O)NC2=O)c2ccccc21` [BISINDOLYLMALEIMIDE IX], for which the concentration for half-maximal inhibition (IC50) in assay [3] (read-out: IC50) was 20 µM.
For the molecule `Cc1ccc(OCCCC(=O)Oc2ccc3c(c2)CCC3)c(C)c1`, the Activity in assay [1] worked out at 93%; in assay [2], 49%.
For `COCC#CC1(C)c2cc(O)c(OC)cc2CCN1C` (centres undefined), the Activity in [1] and in assay [2] was 100% throughout.
In the case of `Cc1cccc(OCC(=O)Oc2ccc3c(C)cc(=O)oc3c2)c1`, the Activity is 90% in assay [1] and 13% in assay [2].
In assay [4], `O=C(O)CCN1Cc2ccccc2C1=O` displayed an Activity of 89%. The outcome in assay [9] was Active. The IC50 in [3] (read-out: IC50) is 19.9 µM.
Regarding `OC(c1ccccc1)c1ccc(C(F)(F)F)cc1` (centres undefined), the Activity in assay [1] was determined as 100%; in [2], 81%.
`COCC#CC1c2cc(O)c(OC)cc2CCN1Cc1ccc(OC)cc1` (centres undefined): the IC50 in [3] (read-out: IC50) was determined as 260 µM.
Turning to `C#C[C@H]1c2cc(O)c(OC)cc2CCN1C`, the Activity came out at 96% in assay [1] and 70% in assay [2].
`Cc1ccc2[nH]c3c(c2c1)CCCCC3C(N)=O` (centres undefined): the IC50 in assay [7] was found to be 0.64 µM; in [3] (read-out: IC50), 14.5 µM.
For `C#CC1c2cc(O)c(OC)cc2CCN1C` (centres undefined), the Activity in [1] is 100%; in assay [2], 86%.
Regarding `O=C(O)CCN1C(=O)c2ccc(-c3nc4ccccc4c(=O)o3)cc2C1=O`, the half-inhibitory concentration (IC50) result in [3] is listed as “Not Active”.
For `COc1cc2c(cc1O)CN(C)CC2`, the Activity in assay [1] stood at 100%; in assay [2], 98%.
As to `CCc1ccc(OCCCC(=O)Oc2ccc3c(C)cc(=O)oc3c2)cc1`, the figures for the Activity in [1] and in [2] were 86% and 53%, respectively.
